# Assay results reported in ChEMBL document CHEMBL1240364, “Ex vivo comparison of microbicide efficacies for preventing HIV-1 genomic integration in intraepithelial vaginal cells” (Antimicrob Agents Chemother, 2010).
# Columns and labels:
# [1] = tested on: Human immunodeficiency virus 1; experiment: Antiviral activity against HIV1 JRCSF infected in human vaginal intraepithelial cells assessed as decrease in viral genomic integration at 30 uM by multiplex PCR assay; assay type: functional, JRCSF ISOLATE; parameters: scale not given: the % may be the effect or the level left
# Method in brief: (§1)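 EDTA-separated vaginal epithelial sheets, calcium-replenished, pretreated 1 h with a single compound concentration, then spinoculated with 100 ng/ml Gag p24 HIV-1JRCSF (2 h, 1,200 × g) and cultured 48 h at 37°C. Integrated DNA measured by Alu-LTR nested real-time PCR against an ACH-2 standard curve, with β-actin normalization run either in separate wells (singleplex) or in the same wells (multiplex). Quadruplicate PCRs; integration relative to untreated infection.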
# [2] = tested on: Human immunodeficiency virus 1; experiment: Antiviral activity against HIV1 isolate M1 infected in human vaginal intraepithelial cells assessed as decrease in viral genomic integration at 1 uM after 48 hrs by multiplex PCR assay; assay type: functional; parameters: scale not given: the % may be the effect or the level left
# Method in brief: (§2)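 Vaginal epithelial sheets from two donors, EDTA-isolated and calcium-replenished, were preincubated with compound and then spinoculated with 100 ng/ml Gag p24 of primary mucosal isolate HIV-1M1 for 2 h at 1,200 × g. After 48 h culture, integration was measured by multiplex Alu-LTR/β-actin nested real-time PCR and expressed relative to untreated infection.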
# [3] = tested on: Human immunodeficiency virus 1; experiment: Antiviral activity against HIV1 JRCSF infected in human vaginal intraepithelial cells assessed as viral genomic integration relative to control at 30 uM by singleplex PCR assay; settings: Human immunodeficiency virus 1, JRCSF ISOLATE
# [4] = tested on: Human immunodeficiency virus 1; experiment: Antiviral activity against HIV1 JRCSF infected in human vaginal epithelium assessed as inhibition of viral genomic integration by titration assay; assay type: functional; settings: for IC50: Human immunodeficiency virus 1, JRCSF ISOLATE; for Activity: JRCSF ISOLATE
# Method in brief: (§3)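 Vaginal epithelial sheets separated from stroma with 5 mM EDTA overnight at 4°C, replenished 1 h with 5 mM CaCl2. Pretreated with compound titrations for 1 h, then spinoculated with 100 ng/ml Gag p24 HIV-1JRCSF for 2 h at 1,200 × g. Sheets washed and cultured 2–3 days at 37°C. Emigrated cells and sheets pooled; Alu-LTR nested real-time PCR run in quadruplicate. Integration expressed relative to untreated infection; IC50 by nonlinear regression.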
# [5] = tested on: Human immunodeficiency virus 1; experiment: Antiviral activity against HIV1 JRCSF infected in human vaginal intraepithelial cells assessed as decrease in viral genomic integration at 1 uM by singleplex PCR assay; assay type: functional, JRCSF ISOLATE; parameters: scale not given: the % may be the effect or the level left; method in brief: as §1
# [6] = tested on: Human immunodeficiency virus 1; experiment: Antiviral activity against HIV1 JRCSF infected in human vaginal intraepithelial cells assessed as viral genomic integration relative to control at 1 uM by singleplex PCR assay; settings: Human immunodeficiency virus 1, JRCSF ISOLATE
# [7] = tested on: Human immunodeficiency virus 1; experiment: Antiviral activity against HIV1 JRCSF infected in human vaginal epithelium mucosa assessed as decrease viral integration at 10 ng/ml by titration assay; assay type: functional; settings: Human immunodeficiency virus 1, JRCSF ISOLATE; method in brief: as §3
# [8] = tested on: Human immunodeficiency virus 1; experiment: Antiviral activity against HIV1 JRCSF infected in human vaginal epithelium leukocytes assessed as inhibition of viral genomic integration by titration assay; assay type: functional, cell-based; settings: JRCSF ISOLATE; method in brief: as §3
# [9] = tested on: Human immunodeficiency virus 1; experiment: Antiviral activity against HIV1 JRCSF infected in PHA-activated human T cells assessed as inhibition of viral genomic integration by titration assay; assay type: functional, cell-based; settings: T-cell
# Method in brief: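 PBMC from two blood donors activated 2 days with 0.4 μg/ml PHA; 100,000 lymphoblasts per well pretreated in duplicate with a concentration series for 1 h at room temperature, infected with 200 ng/ml Gag p24 HIV-1JRCSF for 2 h, washed, cultured 48 h at 37°C in medium with 50 U/ml IL-2. Integrated DNA measured by Alu-LTR nested real-time PCR; IC50 from nonlinear regression.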
# [10] = tested on: Human immunodeficiency virus 1; experiment: Antiviral activity against HIV1 JRCSF infected in human intraepithelial leukocytes assessed as decrease viral integration at 0.5 ug/ml by titration assay; assay type: functional, JRCSF ISOLATE; parameters: scale not given: the % may be the effect or the level left; method in brief: as §3
# [11] = tested on: Human immunodeficiency virus 1; experiment: Antiviral activity against HIV1 JRCSF infected in human intraepithelial leukocytes assessed as decrease viral integration at 0.1 ug/ml by titration assay; assay type: functional, JRCSF ISOLATE; parameters: scale not given: the % may be the effect or the level left; method in brief: as §3
# [12] = tested on: Human immunodeficiency virus 1; experiment: Antiviral activity against HIV1 isolate M1 infected in human vaginal intraepithelial cells assessed as decrease in viral genomic integration at 0.223 uM after 48 hrs by multiplex PCR assay; assay type: functional; parameters: scale not given: the % may be the effect or the level left; method in brief: as §2
# [13] = tested on: Human immunodeficiency virus 1; experiment: Antiviral activity against HIV1 JRCSF infected in human vaginal intraepithelial cells assessed as viral genomic integration relative to control at 0.223 uM by singleplex PCR assay; settings: Human immunodeficiency virus 1, JRCSF ISOLATE
# [14] = tested on: Human immunodeficiency virus 1; experiment: Antiviral activity against HIV1 JRCSF infected in human vaginal intraepithelial cells assessed as decrease in viral genomic integration at 0.223 uM by multiplex PCR assay; assay type: functional, JRCSF ISOLATE; parameters: scale not given: the % may be the effect or the level left; method in brief: as §1
molecule,measurement,setting,value
Cc1ccc(-c2ccc3c(c2)C=C(C(=O)Nc2ccc(C[N+](C)(C)C4CCOCC4)cc2)CCC3)cc1.[Cl-],Activity,[1],8.6%
same,Activity,[2],<2%
same,"level, % of control at 30 µM",[3],10%
same,IC50,[4],5.84 nM
same,Activity,[4],Dose-dependent effect
[N-]=[N+]=NCc1cccc(C(=O)/C=C(\O)C(=O)O)c1,IC50,[4],190 nM
same,Activity,[4],Dose-dependent effect
same,Activity,[5],8.4%
c1cc(CN2CCCNCCNCCCNCC2)ccc1CN1CCCNCCNCCCNCC1 [PLERIXAFOR],"level, % of control at 1 µM",[6],177%
same,Activity,[2],117%
enfuvirtide,inhibition at 0.01 µg/mL,[7],> 80%
same,Activity,[8],Dose-dependent effect
same,IC50,"[9]; Human immunodeficiency virus 1, JRCSF ISOLATE",7.57 nM
same,Activity,[9]; JRCSF ISOLATE,Dose-dependent effect
same,Activity,[10],30.4%
same,Activity,[11],1.92%
same,Activity,[12],<2%
same,"level, % of control at 0.223 µM",[13],8%
same,Activity,[14],6%
